# Laboratory results from ChEMBL document CHEMBL3414530, “Synthesis, molecular modeling, and biological evaluation of novel RAD51 inhibitors” (Eur J Med Chem, 2015).
# The source made the active and inactive calls. The rule behind the calls is not given here.
# Assays:
# [1] = test system: MDA-MB-468; test: Cytotoxicity against human MDA-MB-468 cells assessed as growth inhibition after 4 days by XTT assay; type: functional, cell-based; settings: MDA-MB-468, 96 h
# How it was run: (§1)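 Cells kept in low-glucose DMEM with 10% FBS and 1% penicillin-streptomycin, seeded in 96-well plates the day before treatment. Compound exposure lasted four days, and the XTT cell proliferation kit was read on day 6 after drug addition. Dose-response cytotoxicity was measured in triplicate sets.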
# [2] = test system: K562; test: Cytotoxicity against human K562 cells assessed as growth inhibition after 4 days by XTT assay; type: functional, cell-based; settings: K562, 96 h
# [3] = Cytotoxicity against human Hs578T cells assessed as growth inhibition after 4 days by XTT assay; type: functional, cell-based; settings: Hs-578T, 96 h; how it was run: as §1
# [4] = test system: MDA-MB-231; test: Cytotoxicity against human MDA-MB-231 cells assessed as growth inhibition after 4 days by XTT assay; type: functional, cell-based; settings: MDA-MB-231, 96 h; how it was run: as §1
# [5] = test system: MDA-MB-361; test: Cytotoxicity against human MDA-MB-361 cells assessed as growth inhibition after 4 days by XTT assay; type: functional, cell-based; settings: MDA-MB-361, 96 h; how it was run: as §1
# [6] = test system: MCF7; test: Cytotoxicity against human MCF7 cells assessed as growth inhibition after 4 days by XTT assay; type: functional, cell-based; settings: MCF7, 96 h; how it was run: as §1
# [7] = test system: HeLa; test: Cytotoxicity against human HeLa cells assessed as growth inhibition after 4 days by XTT assay; type: functional, cell-based; settings: 96 h
# [8] = test system: T47D; test: Cytotoxicity against human T47D cells assessed as growth inhibition after 4 days by XTT assay; type: functional, cell-based; settings: 96 h
# [9] = test system: MDA-MB-435; test: Cytotoxicity against human MDA-MB-435 cells assessed as growth inhibition after 4 days by XTT assay; type: functional, cell-based; settings: MDA-MB-435, 96 h; how it was run: as §1
# [10] = target: T1, DNA repair protein RAD51 homolog 1 (Homo sapiens) (UniProt Q06609); test: Inhibition of RAD51 in human HeLa cells expressing DR-GFP assessed as reduction of homologous recombination frequency after 24 hrs by I-SceI inducible gene conversion assay; type: cell-based
# T1 sequence (whole entry): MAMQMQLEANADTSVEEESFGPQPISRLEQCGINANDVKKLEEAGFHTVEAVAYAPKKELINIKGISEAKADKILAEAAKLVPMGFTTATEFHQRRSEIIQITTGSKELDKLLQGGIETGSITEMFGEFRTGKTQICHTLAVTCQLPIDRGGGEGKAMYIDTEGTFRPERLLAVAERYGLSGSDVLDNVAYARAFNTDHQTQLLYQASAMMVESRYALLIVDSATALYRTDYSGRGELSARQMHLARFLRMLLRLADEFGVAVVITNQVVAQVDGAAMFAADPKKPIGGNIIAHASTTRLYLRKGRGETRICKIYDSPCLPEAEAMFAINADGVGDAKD
# How it was run: (§2)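 HeLa cells stably carrying DR-GFP (puromycin 2 µg/mL selection) were transiently transfected with I-SceI vector pCBASce for 24 h to induce DSBs. They were then treated with DMSO or compound at 10 or 20 µM for another 24 h. GFP-positive percentage was measured by flow cytometry as means±SD from three independent experiments.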
# [11] = test system: T98G; test: Cytotoxicity against human T98G cells assessed as growth inhibition after 4 days by XTT assay; type: functional, cell-based; settings: 96 h; how it was run: as §1
# [12] = test system: U2OS; test: Cytotoxicity against human U2OS cells assessed as growth inhibition after 4 days by XTT assay; type: functional, cell-based; settings: 96 h; how it was run: as §1
# [13] = Selectivity ratio of IC50 for human MCF10A cells to IC50 for human T47D cells; type: ADME, cell-based, MCF-10A; settings: MCF10A cells versus T47D cells
# [14] = Cytotoxicity against human MCF10A cells assessed as growth inhibition after 4 days by XTT assay; type: cell-based; settings: MCF-10A, 96 h
# [15] = Selectivity ratio of IC50 for human MCF10A cells to IC50 for human T98G cells; type: ADME, cell-based, MCF-10A; settings: MCF10A cells versus T98G cells
# [16] = target: T1, DNA repair protein RAD51 homolog 1 (Homo sapiens); test: Inhibition of RAD51 (unknown origin) multimerization at 1:10 M ratio of protein to compound after 15 mins by gel filtration method
# How it was run: (§3)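 Purified RAD51 (3.2 µg) preincubated with compound at 1:10 protein:compound molar ratio, 15 min at 37°C. Then 15 min in 50 mM triethanolamine-HCl pH 7.5, 0.5 mM Mg(OAc)2, 1 mM DTT, 2 mM ATP, 100 µg/ml BSA. Run on Superdex 200 PC 3.2/30 gel filtration in the same buffer. 50 µl fractions dot-blotted onto PVDF and probed with anti-RAD51 mAb 14B4.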
# [17] = target: T1, DNA repair protein RAD51 homolog 1 (Homo sapiens); test: Inhibition of RAD51 (unknown origin) multimerization by gel filtration method; how it was run: as §3
# [18] = target: T1, DNA repair protein RAD51 homolog 1 (Homo sapiens); test: Inhibition of RAD51 in human HeLa cells expressing DR-GFP assessed as reduction of homologous recombination frequency at 10 to 20 uM after 24 hrs by I-SceI inducible gene conversion assay; type: cell-based; how it was run: as §2
Structure (SMILES),IC50 [1] [µM],other results
O=S(=O)(Cc1ccccc1)N1CCc2ccccc2[C@@H]1c1c[nH]c2ccccc12,11.7,–
O=S(=O)(Cc1ccc(C(F)(F)F)cc1)N1CCc2ccccc2[C@H]1c1c[nH]c2ccccc12,20.7,–
O=S(=O)(Cc1ccccc1F)N1CCc2ccccc2[C@@H]1c1c[nH]c2ccccc12,12.7,–
O=S(=O)(Cc1cccc(C(F)(F)F)c1)N1CCc2ccccc2[C@H]1c1c[nH]c2ccccc12,22.2,–
O=S(=O)(Cc1ccc(C(F)(F)F)cc1)N1CCc2ccccc2[C@@H]1c1c[nH]c2ccccc12,13.6,–
O=S(=O)(Cc1ccccc1)N1CCc2ccccc2[C@H]1c1c[nH]c2ccccc12,13.2,–
O=S(=O)(Cc1ccccc1)N1CC=Cc2ccccc2[C@@H]1c1c[nH]c2ccccc12,14.7,–
O=S(=O)(Cc1ccccc1)N1CCc2ccccc2[C@H]1c1n[nH]c2ccccc12,14.3,–
O=S(=O)(Cc1ccccc1)N1Cc2ccccc2[C@H]1c1c[nH]c2ccccc12,> 12,–
O=S(=O)(Cc1cccc(F)c1)N1CCc2ccccc2[C@@H]1c1c[nH]c2ccccc12,14.2,–
O=S(=O)(Cc1ccccc1C(F)(F)F)N1CCc2ccccc2[C@H]1c1c[nH]c2ccccc12,16.7,–
O=S(=O)(Cc1cccc(F)c1)N1CCc2ccccc2[C@H]1c1c[nH]c2ccccc12,17.2,–
O=S(=O)(Cc1ccc(F)cc1)N1CCc2ccccc2[C@@H]1c1c[nH]c2ccccc12,11.2,–
O=S(=O)(Cc1ccccc1)N1C=Cc2ccccc2C1c1c[nH]c2ncccc12 (racemic),6.2,–
O=S(=O)(Cc1ccccc1)N1Cc2ccccc2[C@@H]1c1c[nH]c2ccccc12,–,IC50 [2]: 3.6 µM; IC50 [3]: 4.9 µM; IC50 [4]: 3.5 µM; IC50 [5]: 4.5 µM; IC50 [6]: 3.1 µM; IC50 [7]: 3.6 µM; IC50 [8]: 6.3 µM; IC50 [9]: 4 µM; inhibition [10]: Dose-dependent effect; IC50 [11]: 9.5 µM; IC50 [12]: 4.7 µM; selectivity ratio [13]: > 4.8; IC50 [14]: > 30 µM; selectivity ratio [15]: > 3.2; inhibition [16]: Active
O=S(=O)(Cc1ccccc1)N1C=Cc2ccccc2C1c1c[nH]c2ccccc12 (racemic),14.8,inhibition [17]: Active; inhibition [18]: Active
O=S(=O)(Cc1ccccc1C(F)(F)F)N1CCc2ccccc2[C@@H]1c1c[nH]c2ccccc12,14.8,–
O=S(=O)(Cc1ccccc1)N1CCc2ccccc2[C@@H]1c1n[nH]c2ccccc12,9.5,–
COc1cc2c(C3c4ccccc4C=CN3S(=O)(=O)Cc3ccccc3)c[nH]c2cn1 (racemic),12.7,–
Nc1ncc([C@@H]2c3ccccc3CCN2S(=O)(=O)Cc2ccccc2)s1,> 25,–
O=S(=O)(Cc1ccccc1F)N1CCc2ccccc2[C@H]1c1c[nH]c2ccccc12,19.2,–
O=S(=O)(Cc1cccc(C(F)(F)F)c1)N1CCc2ccccc2[C@@H]1c1c[nH]c2ccccc12,11.1,–
O=S(=O)(Cc1ccccc1)N1CC=Cc2ccccc2[C@H]1c1c[nH]c2ccccc12,> 50,–
O=S(=O)(Cc1ccc(F)cc1)N1CCc2ccccc2[C@H]1c1c[nH]c2ccccc12,25.7,–
COc1nccc2c(C3c4ccccc4C=CN3S(=O)(=O)Cc3ccccc3)c[nH]c12 (racemic),6.3,–
